Measured values reported in publication PMC4767637 (Journal of molecular biology, 2016).

Experiments:
pSTAT3 homodimer [1] = assay: van't Hoff analysis of pSTAT3 monomer-dimer equilibrium by HMQC; format: binding, human; details: 25-45 °C, 700 MHz
Method in brief: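 His-tagged pSTAT3 (127-711), co-expressed with tyrosine kinase in E. coli TKB1, deuterated with Ile Cδ1 methyl 13CH3 labeling, in deuterated 10 mM MES pH 5.5, 2 mM TCEP, 0.03% sodium azide, 100% D2O. 2D 1H-13C HMQC at 700 MHz at 25, 30, 32, 34, 36, 38, 40 and 45 °C. Keq is the population ratio of exchanging species (a) and (b); ΔH0 and ΔS0 come from a linear fit of ln(Keq) vs 1/T.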

pSTAT3 homodimer [2] = assay: NMR CSP of pSTAT3 dimer versus uSTAT3; format: binding, human; details: 2D 13C-1H HMQC, 25 °C
pSTAT3 = assay: 13C SQ-CPMG relaxation dispersion; parameters: species or system human; details: 35 °C, 600 and 700 MHz, ~170 μM pSTAT3
I568F STAT3 = assay: NMR CSP of I568F STAT3 relative to WT; parameters: species or system human; details: 2D 13C-1H HMQC Ile spectra

Molecule	ΔS° of monomer-dimer equilibrium (I568 and I654) (pSTAT3 homodimer [1]; residues I568 (LD) and I654 (SH2))	ΔS° of monomer-dimer equilibrium (I653 and I711) (pSTAT3 homodimer [1]; residues I653 and I711)	CSPs of pSTAT3 dimer (pSTAT3 homodimer [2])	change in Rex of I568, pSTAT3 dimer versus pY904-bound uSTAT3 (pSTAT3)	CSP of I568F mutant relative to WT (I568F STAT3)
pSTAT3: Tyr-705-phosphorylated STAT3 (protein, phosphotyrosine at 705; left off: His6, C-terminal, state not stated) GQANHPTAAVVTEKQQMLEQHLQDVRKRVQDLEQKMKVVENLQDDFDFNYKTLKSQGDMQDLNGNNQSVTRQKMQQLEQMLTALDQMRRSIVSELAGLLSAMEYVQKTLTDEELADWKRRQQIACIGGPPNICLDRLENWITSLAESQLQTRQQIKKLEELQQKVSYKGDPIVQHRPMLEERIVELFRNLMKSAFVVERQPCMPMHPDRPLVIKTGVQFTTKVRLLVKFPELNYQLKIKVCIDKDSGDVAALRGSRKFNILGTNTKVMNMEESNNGSLSAEFKHLTLREQRCGNGGRANCDASLIVTEELHLITFETEVYHQGLKIDLETHSLPVVVISNICQMPNAWASILWYNMLTNNPKNVNFFTKPPIGTWDQVAEVLSWQFSSTTKRGLSIEQLTTLAEKLLGPGVNYSGCQITWAKFCKENMAGKGFSFWVWLDNIIDLVKKYILALWNEGYIMGFISKERERAILSTKPPGTFLLRFSESSKEGGVTFTWVEKDISGKTQIQSVEPYTKQQLNNMSFAEIIMGYKIMDATNILVSPLVYLYPDIPKEEAFGKYCRPESQEHPEADPGSAAPYLKTKFI	47.0 ± 3.7 cal/mol•K	42.2 ± 1.6 cal/mol•K	Additional CSPs unique to pSTAT3 were observed at I653 and I711	Larger increases in the Rex of I568 were observed for the dimeric pSTAT3 than for pY904-bound uSTAT3	–
I568F: HIES associated STAT3 mutation in the LD (protein, left off: His6, C-terminal, state not stated) GQANHPTAAVVTEKQQMLEQHLQDVRKRVQDLEQKMKVVENLQDDFDFNYKTLKSQGDMQDLNGNNQSVTRQKMQQLEQMLTALDQMRRSIVSELAGLLSAMEYVQKTLTDEELADWKRRQQIACIGGPPNICLDRLENWITSLAESQLQTRQQIKKLEELQQKVSYKGDPIVQHRPMLEERIVELFRNLMKSAFVVERQPCMPMHPDRPLVIKTGVQFTTKVRLLVKFPELNYQLKIKVCIDKDSGDVAALRGSRKFNILGTNTKVMNMEESNNGSLSAEFKHLTLREQRCGNGGRANCDASLIVTEELHLITFETEVYHQGLKIDLETHSLPVVVISNICQMPNAWASILWYNMLTNNPKNVNFFTKPPIGTWDQVAEVLSWQFSSTTKRGLSIEQLTTLAEKLLGPGVNYSGCQITWAKFCKENMAGKGFSFWVWLDNFIDLVKKYILALWNEGYIMGFISKERERAILSTKPPGTFLLRFSESSKEGGVTFTWVEKDISGKTQIQSVEPYTKQQLNNMSFAEIIMGYKIMDATNILVSPLVYLYPDIPKEEAFGKYCRPESQEHPEADPGSAAPYLKTKFI	–	–	–	–	significant CSP relative to WT protein in all structured domains of STAT3, from the CCD to SH2
